Source: ChEMBL document CHEMBL4130613, “Identification and Proposed Relative and Absolute Configurations of Niphimycins C-E from the Marine-Derived Streptomyces sp. IMB7-145 by Genomic Analysis” (J Nat Prod, 2018)
In brackets after ≈: the same amount, converted by molar mass. Activity calls are given as the source filed them. No cut-off for these calls is given here.

Experiments:
[1] = tested on: Staphylococcus epidermidis; assay: Antibacterial activity against methicillin-resistant Staphylococcus epidermidis 12-8 after 18 hrs by agar dilution method; type: functional
[2] = tested on: Providencia rettgeri; assay: Antibacterial activity against Providencia rettgeri ATCC 31052 after 18 hrs by agar dilution method; type: functional; conditions: ATCC 31052, 18 h
[3] = tested on: Escherichia coli; assay: Antibacterial activity against extended-spectrum beta-lactamase-negative Escherichia coli 12-14 after 18 hrs by agar dilution method; type: functional; conditions: 12-14, 18 h
[4] = tested on: Stenotrophomonas maltophilia; assay: Antibacterial activity against Stenotrophomonas maltophilia ATCC 13636 after 18 hrs by agar dilution method; type: functional; conditions: ATCC 13636, 18 h
[5] = tested on: Enterobacter cloacae; assay: Antibacterial activity against Enterobacter cloacae ATCC 43560 after 18 hrs by agar dilution method; type: functional; conditions: ATCC 43560, 18 h
[6] = tested on: Klebsiella pneumoniae; assay: Antibacterial activity against extended-spectrum beta-lactamase-positive Klebsiella pneumoniae ATCC 700603 after 18 hrs by agar dilution method; type: functional; conditions: Klebsiella pneumoniae, 700603, 18 h
[7] = tested on: Morganella morganii; assay: Antibacterial activity against Morganella morganii ATCC 25830 after 18 hrs by agar dilution method; type: functional; conditions: ATCC 25830, 18 h
[8] = tested on: Klebsiella pneumoniae; assay: Antibacterial activity against extended-spectrum beta-lactamase-negative Klebsiella pneumoniae 7 after 18 hrs by agar dilution method; type: functional; conditions: Klebsiella pneumoniae, 7, 18 h
[9] = tested on: Staphylococcus aureus; assay: Antibacterial activity against methicillin-resistant Staphylococcus aureus 12-33 after 18 hrs by agar dilution method; type: functional
[10] = tested on: Escherichia coli; assay: Antibacterial activity against extended-spectrum beta-lactamase-negative Escherichia coli ATCC 25922 after 18 hrs by agar dilution method; type: functional; conditions: ATCC 25922, 18 h
[11] = tested on: Candida albicans; assay: Antifungal activity against Candida albicans ATCC 10231 after 18 hrs by agar dilution method; type: functional; conditions: ATCC 10231, 18 h
[12] = tested on: Staphylococcus aureus; assay: Antibacterial activity against methicillin-resistant Staphylococcus aureus ATCC 33591 after 18 hrs by agar dilution method; type: functional
[13] = tested on: Proteus mirabilis; assay: Antibacterial activity against Proteus mirabilis 12-6 after 18 hrs by agar dilution method; type: functional; conditions: 12-6, 18 h
[14] = tested on: Klebsiella pneumoniae; assay: Antibacterial activity against NDM-1 positive Klebsiella pneumoniae ATCC BAA-2146 after 18 hrs by agar dilution method; type: functional; conditions: ATCC BAA-2146, 18 h
[15] = tested on: Pseudomonas aeruginosa; assay: Antibacterial activity against Pseudomonas aeruginosa 12-16 after 18 hrs by agar dilution method; type: functional; conditions: 12-16, 18 h
[16] = tested on: Escherichia coli; assay: Antibacterial activity against extended-spectrum beta-lactamase-negative Escherichia coli 1515 after 18 hrs by agar dilution method; type: functional; conditions: Escherichia coli, 1515, 18 h
[17] = tested on: Serratia marcescens; assay: Antibacterial activity against Serratia marcescens ATCC 21074 after 18 hrs by agar dilution method; type: functional; conditions: ATCC 21074, 18 h
[18] = tested on: Enterococcus faecium; assay: Antibacterial activity against vancomycin-resistant Enterococcus faecium 12-1 after 18 hrs by agar dilution method; type: functional
[19] = tested on: Klebsiella pneumoniae; assay: Antibacterial activity against extended-spectrum beta-lactamase-positive Klebsiella pneumoniae 12-8 after 18 hrs by agar dilution method; type: functional; conditions: 12-8, 18 h
[20] = tested on: HeLa; assay: Cytotoxicity against human HeLa cells after 48 hrs by SRB assay; type: functional, cell-based
Procedure, shortened: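 HeLa human cervical carcinoma cells obtained from ATCC. Cytotoxicity was read by sulforhodamine B staining following an earlier published protocol, with doxorubicin hydrochloride as positive control. Values are reported as IC50.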

[21] = tested on: Escherichia coli; assay: Antibacterial activity against extended-spectrum beta-lactamase-positive Escherichia coli 12-15 after 18 hrs by agar dilution method; type: functional; conditions: 12-15, 18 h
[22] = tested on: Citrobacter freundii; assay: Antibacterial activity against Citrobacter freundii ATCC 43864 after 18 hrs by agar dilution method; type: functional; conditions: ATCC 43864, 18 h
[23] = tested on: Enterococcus faecium; assay: Antibacterial activity against vancomycin-resistant Enterococcus faecium ATCC 700221 after 18 hrs by agar dilution method; type: functional
[24] = tested on: Proteus vulgaris; assay: Antibacterial activity against Proteus vulgaris ATCC 29905 after 18 hrs by agar dilution method; type: functional; conditions: ATCC 29905, 18 h
[25] = tested on: Acinetobacter calcoaceticus; assay: Antibacterial activity against Acinetobacter calcoaceticus ATCC 19606 after 18 hrs by agar dilution method; type: functional; conditions: ATCC 19606, 18 h
[26] = tested on: Klebsiella pneumoniae; assay: Antibacterial activity against extended-spectrum beta-lactamase-negative Klebsiella pneumoniae 12-4 after 18 hrs by agar dilution method; type: functional; conditions: 12-4, 18 h
[27] = tested on: Pseudomonas aeruginosa; assay: Antibacterial activity against Pseudomonas aeruginosa PAO1 after 18 hrs by agar dilution method; type: functional; conditions: PAO1, 18 h
[28] = tested on: Enterococcus faecalis; assay: Antibacterial activity against vancomycin-resistant Enterococcus faecalis 09-9 after 18 hrs by agar dilution method; type: functional
[29] = tested on: Klebsiella aerogenes; assay: Antibacterial activity against Enterobacter aerogenes ATCC 13048 after 18 hrs by agar dilution method; type: functional; conditions: ATCC 13048, 18 h
[30] = tested on: Pseudomonas aeruginosa; assay: Antibacterial activity against Pseudomonas aeruginosa ATCC 27853 after 18 hrs by agar dilution method; type: functional; conditions: ATCC 27853, 18 h
[31] = tested on: Enterococcus faecalis; assay: Antibacterial activity against vancomycin-resistant Enterococcus faecalis ATCC 51299 after 18 hrs by agar dilution method; type: functional

Compound | Activity [1] | MIC [2] [µg/mL] | MIC [3] [µg/mL] | MIC [4] [µg/mL] | MIC [5] [µg/mL] | MIC [6] [µg/mL] | MIC [7] [µg/mL] | MIC [8] [µg/mL] | Activity [9] | MIC [10] [µg/mL] | MIC [11] [µg/mL] | Activity [12] | MIC [13] [µg/mL] | MIC [14] [µg/mL] | MIC [15] [µg/mL] | MIC [16] [µg/mL] | MIC [17] [µg/mL] | Activity [18] | MIC [19] [µg/mL] | IC50 [20] [µM] | also measured
CNC(=N)NCCC/C=C/CCC[C@H](C)C[C@H](C)[C@@H](O)[C@@H](C)/C=C/C=C/[C@@H](O)[C@@H](C)[C@H](O)C[C@@H](O)C[C@H](O)C[C@@H](O)C[C@H](O)[C@@H](O)C(O)C[C@@H](O)[C@@H](C)CC[C@H](O)[C@@H](C)[C@@H](O)C[C@@H](O)[C@@H](C)/C=C/[C@@H](O)[C@@H](C)C(=O)O (stereo partly drawn) | Active | > 64 | > 64 | > 64 | > 64 | > 64 | > 64 | > 64 | Active | > 64 | 8 to 32 (≈ 7.43 to 29.7 µM) | Active | > 64 | > 64 | > 64 | > 64 | > 64 | Active | > 64 | > 10 | MIC [21]: > 64 µg/mL; MIC [22]: > 64 µg/mL; Activity [23]: Active; MIC [24]: > 64 µg/mL; MIC [25]: > 64 µg/mL; MIC [26]: > 64 µg/mL; MIC [27]: > 64 µg/mL; Activity [28]: Active; MIC [29]: > 64 µg/mL; MIC [30]: > 64 µg/mL; Activity [31]: Active
CNC(=N)NCCC/C=C/CCC[C@H](C)C[C@H](C)[C@H]1OC(=O)[C@H](C)[C@H](O)/C=C/[C@H](C)[C@H](O)C[C@H](O)[C@H](C)[C@@H](O)CC[C@H](C)[C@H](OC(=O)CC(=O)O)C[C@]2(O)O[C@H](C[C@@H](OC(=O)CC(=O)O)C[C@H](O)C[C@@H](O)[C@H](C)[C@H](O)/C=C/C=C/[C@@H]1C)C[C@H](O)[C@H]2O | Active | > 64 | > 64 | > 64 | > 64 | > 64 | > 64 | > 64 | Active | > 64 | 8 to 32 (≈ 6.51 to 26 µM) | Active | > 64 | > 64 | > 64 | > 64 | > 64 | Active | > 64 | 3 to 9 | MIC [21]: > 64 µg/mL; MIC [22]: > 64 µg/mL; Activity [23]: Active; MIC [24]: > 64 µg/mL; MIC [25]: > 64 µg/mL; MIC [26]: > 64 µg/mL; MIC [27]: > 64 µg/mL; Activity [28]: Active; MIC [29]: > 64 µg/mL; MIC [30]: > 64 µg/mL; Activity [31]: Active
CNC(=N)NCCC/C=C/CCC[C@H](C)C[C@H](C)[C@H]1OC(=O)[C@H](C)[C@H](O)/C=C/[C@H](C)[C@H](O)C[C@H](O)[C@H](C)[C@@H](O)CC[C@H](C)[C@H](O)C[C@]2(O)O[C@H](C[C@@H](OC(=O)CC(=O)O)C[C@H](O)C[C@@H](O)[C@H](C)[C@H](O)/C=C/C=C/[C@@H]1C)C[C@H](OC(=O)CC(=O)O)[C@H]2O | Active | > 64 | > 64 | > 64 | > 64 | > 64 | > 64 | > 64 | Active | > 64 | 8 to 32 (≈ 6.51 to 26 µM) | Active | > 64 | > 64 | > 64 | > 64 | > 64 | Active | > 64 | 3 to 9 | MIC [21]: > 64 µg/mL; MIC [22]: > 64 µg/mL; Activity [23]: Active; MIC [24]: > 64 µg/mL; MIC [25]: > 64 µg/mL; MIC [26]: > 64 µg/mL; MIC [27]: > 64 µg/mL; Activity [28]: Active; MIC [29]: > 64 µg/mL; MIC [30]: > 64 µg/mL; Activity [31]: Active
